Experimental data from article PMC4135234 (Combinatorial chemistry & high throughput screening, 2014).
One block for each molecule: values may come before it.

What was measured:
MSI = assay: FP MSI RNA binding assay, statement does not separate MSI1 and MSI2; set-up: species or system human; conditions: 10 μM
MSI2 [1] = molecular target: T1, MSI2 (Homo sapiens, UniProt Q96DH6); assay: Orthogonal SYBR-based EMSA, inhibition of RNA binding to MSI2; conditions: 1 mM (LC), MSI Oligo #2 200 pmols, 1000 ng protein
T1 sequence (Q96DH6 whole entry): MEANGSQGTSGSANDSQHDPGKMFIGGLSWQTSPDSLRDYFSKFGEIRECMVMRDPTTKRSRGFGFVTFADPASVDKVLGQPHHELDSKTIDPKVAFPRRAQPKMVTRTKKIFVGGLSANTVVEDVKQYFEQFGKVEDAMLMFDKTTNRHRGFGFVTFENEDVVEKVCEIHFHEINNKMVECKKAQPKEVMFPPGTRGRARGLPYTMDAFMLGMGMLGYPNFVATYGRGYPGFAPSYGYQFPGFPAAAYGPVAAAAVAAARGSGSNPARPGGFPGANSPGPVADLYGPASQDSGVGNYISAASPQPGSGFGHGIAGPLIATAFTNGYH

LIN28A [2] = molecular target: T2, LIN28A (Homo sapiens, UniProt Q9H9Z2); assay: Orthogonal SYBR-based EMSA, inhibition of RNA binding to LIN28A; conditions: 1 mM (LC), MSI Oligo #2 200 pmols, 1000 ng protein
T2 sequence (Q9H9Z2 1-209): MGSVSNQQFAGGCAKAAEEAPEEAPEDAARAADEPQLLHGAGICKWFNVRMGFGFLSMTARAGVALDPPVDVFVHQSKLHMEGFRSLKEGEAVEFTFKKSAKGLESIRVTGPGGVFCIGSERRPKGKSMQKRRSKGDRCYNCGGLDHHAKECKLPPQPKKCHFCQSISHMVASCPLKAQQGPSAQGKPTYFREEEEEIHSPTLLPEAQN
Summary of the method: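 GST-LIN28A (1000 ng, E. coli-expressed) pre-incubated 30 min at room temperature in EMSA buffer with 1% DMSO, 10 μM test compound or 1 mM oleic acid. Then 200 pmols 15-nt ssRNA MSI Oligo #2 added for 30 min more (20 μL). Native 10% polyacrylamide TBE gel in chilled 0.5X TBE at 4°C, 100V, 2–2.5 h. 2X SYBR Safe stain, imaged. At least two repeats.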

MSI2 [3] = molecular target: T1, MSI2; assay: FP probe displacement, 1536-well, MSI2; assay type: binding
Summary of the method: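 Displacement of 10 nM Cy3-C9-r(GUAGUAGU) probe from 1 μM GST-MSI2 was run as a dose response in 1536-well format, with FP read using Cy3 filters. IC50 for displacement came from two independent experiments, each performed in triplicate.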

MSI1 [4] = molecular target: T3, MSI1 (Homo sapiens, UniProt O43347); assay: Orthogonal SYBR-based EMSA, inhibition of RNA binding to MSI1; conditions: 1 mM (LC), MSI Oligo #2 200 pmols, 1000 ng protein
T3 sequence (O43347 whole entry): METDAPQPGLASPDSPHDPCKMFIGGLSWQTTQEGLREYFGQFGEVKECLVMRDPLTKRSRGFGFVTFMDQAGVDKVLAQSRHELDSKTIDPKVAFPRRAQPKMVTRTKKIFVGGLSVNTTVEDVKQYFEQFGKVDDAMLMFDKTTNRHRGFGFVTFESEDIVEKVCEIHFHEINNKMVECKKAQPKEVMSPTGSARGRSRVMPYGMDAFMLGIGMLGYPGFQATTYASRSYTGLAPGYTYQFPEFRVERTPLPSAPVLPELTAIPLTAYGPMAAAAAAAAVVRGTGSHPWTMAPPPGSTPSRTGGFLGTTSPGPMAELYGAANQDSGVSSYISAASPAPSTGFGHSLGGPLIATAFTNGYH

MSI1 [5] = molecular target: T3, MSI1; assay: SYBR-based RNA EMSA, ssRNA oligo binding to GST-MSI1; conditions: 200 pmols ssRNA oligo, 500 to 2500 ng GST-protein; symbols not defined
MSI2 [6] = molecular target: T1, MSI2; assay: SYBR-based RNA EMSA, ssRNA oligo binding to GST-MSI2; conditions: 200 pmols ssRNA oligo, 500 to 2500 ng GST-protein; symbols not defined
LIN28A [7] = molecular target: T2, LIN28A; assay: SYBR-based RNA EMSA, ssRNA oligo binding to GST-LIN28A; conditions: 200 pmols ssRNA oligo, 500 to 2500 ng GST-protein; symbols not defined

Molecule: CC[C@@]1(O)C[C@H](O[C@H]2C[C@H](N(C)C)[C@H](O)[C@H](C)O2)c2c(cc3c(c2O)C(=O)c2c(O)cccc2C3=O)[C@H]1C(=O)OC [aklavine]
MSI inhibition activity in FP pilot screen, in words (MSI): inhibiting MSI binding activity

Molecule: COc1cccc2c1C(=O)c1c(O)c3c(c(O)c1C2=O)C[C@@](O)(C(C)=O)C[C@@H]3O[C@H]1C[C@H](N)[C@H](O)[C@H](C)O1 [daunorubicin, reference compound]
MSI inhibition activity in FP pilot screen, in words (MSI): inhibiting MSI binding activity

MSI inhibition activity in FP pilot screen, in words (MSI): inhibiting MSI binding activity
Molecule: COc1cccc2c1C(=O)c1c(O)c3c(c(O)c1C2=O)C[C@@](O)(C(=O)CO)C[C@@H]3O[C@H]1C[C@H](N)[C@H](O)[C@H](C)O1 [doxorubicin, reference compound]

MSI inhibition activity in FP pilot screen, in words (MSI): inhibiting MSI binding activity
Molecule: CC(=O)[C@]1(O)Cc2c(O)c3c(c(O)c2[C@@H](O[C@H]2C[C@H](N)[C@H](O)[C@H](C)O2)C1)C(=O)c1ccccc1C3=O [idarubicin, reference compound]

Molecule: CCCCCCCC/C=C\CCCCCCCC(=O)O [oleic acid, reference compound]
% inhibition of RNA binding to MSI2 (EMSA) (MSI2 [1]): > 80%
% inhibition of RNA binding to LIN28A (EMSA) (LIN28A [2]): > 80%
IC50 (MSI2 [3]): 29 ± 1.7 µM
% inhibition of RNA binding to MSI1 (EMSA) (MSI1 [4]): > 80%

Molecule: CC[C@@]1(O)C[C@H](O)c2c(cc3c(c2O)C(=O)c2c(O)ccc(O)c2C3=O)[C@H]1C(=O)OC [rutilantinone]
MSI inhibition activity in FP pilot screen, in words (MSI): inhibiting MSI binding activity

Molecule: MSI Oligo #4: ssRNA oligo GUAGUAGUAGUAGUA, 15 nt, 4 MSI binding motifs (RNA, backbone not given here)
Binding affinity(EMSA) MSI1 (MSI1 [5]): highest affinity
Binding affinity(EMSA) MSI2 (MSI2 [6]): highest affinity
Binding affinity(EMSA) LIN28A (LIN28A [7]): highest affinity

Molecule: ssRNA Oligo #8: non-specific ssRNA oligo AGGGAUCGAAAAUUG, 15 nt, no binding motif (RNA, backbone not given here)
Binding affinity(EMSA) LIN28A (LIN28A [7]): high affinity
